High-throughput results as filed in PubChem.
T cruzi inh: blocks replication of Trypanosoma cruzi. T. cruzi beta-gal in NIH3T3, luminescence, 90 h. inhibition, % (test concentration not listed). 300,000 compounds, 1.4% hits. AID 1885;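 active = mean inhibition across valid replicates above about 55%, limit read from the data; inconclusive = mean below that limit but half or more replicates reach it; inactive = mean below it, under half of replicates reach it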;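 also: signal also drops with host cell toxicity which is not excluded here; 0% = plate median of DMSO wells and 100% = zero luminescence signal; higher percent means less beta-gal luminescence so fewer parasites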
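System: NIH/3T3 fibroblasts plus reporter T. cruzi. Medium: DMEM plus 2% FBS. Probe or stimulus: 5000 reporter trypomastigotes per well. Compound: single 50 nL compound addition per well in DMSO. Incubation: co-culture of at least 90 h after 3 h attachment. Detection: GalScreen β-gal luminescence, detergent lysis, 60 min. Evaluation: parasite load inhibition, %.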
PfHsp90 yeast 2: inhibits growth of yeast expressing Plasmodium falciparum Hsp90. S. cerevisiae expressing PfHsp90, BacTiter-Glo ATP, 48 h; yeast lacking PDR1 and PDR3 efflux regulators. inhibition, % at 9.4 µM. 310,000 compounds, 0.32% hits;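 active = every replicate shows inhibition above about 80%, whatever the replicate mean, limit read from the data; inconclusive = mean inhibition reaches the set limit but some replicate falls short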;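 also: 0% = DMSO neutral controls and 100% = 20 µM radicicol positive controls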
CaV13 FRET inh: Primary screen for inhibitors of IQ motif and Ca2+-dependent inactivation inhibitor domain binding in CACNA1D, Förster resonance energy transfer in living cells, …. HEK cells, CFP/YFP FRET ICDI-IQ, plate reader, 10 min; percent FRET-ratio fall versus neutral wells. inhibition, % at 12.3 µM. AID 743397. 340,000 compounds, 0.098% hits;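 active = mean replicate inhibition of at least 30% and at least 1% of replicates passing that level; inconclusive = only one of the two criteria is met; inactive = neither criterion is met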;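 also: 0% = median of the neutral control wells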
Glyco luc inh: N-linked glycosylation inhibition; AID 588692; 360,000 compounds, 0.23% hits; D54 ERlucT glycosylation luciferase reporter, 24 h; percent of 100 nM tunicamycin response; reporter increase, % at 12.5 µM;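 active = mean luciferase reporter signal, scaled so untreated is 0 and the glycosylation-blocking control 100, at or above a set limit in every replicate; inconclusive = mean reaches the limit but not every replicate does; inactive = mean below the limit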;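 also: luciferase carries N-glycosylation sites so blocking glycosylation raises the light; 0% = median of neutral control wells and 100% = median of 100 nM tunicamycin wells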
PvdQ acylase: blocks Pseudomonas aeruginosa PvdQ acylase activity. purified PvdQ acylase, fluorescence plate reader. inhibition, % at 10 µM. 340,000 compounds, 0.063% hits. AID 488965; in the data active = inhibition above about 30%, passing the limit was not always enough; inconclusive = no clear call, values can overlap the other calls;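 also: 0% = vehicle neutral wells and 100% = reference inhibitor wells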
HSF-1 act: increases HSF-1 driven luciferase reporter signal | NIH3T3-HGL HSF-1 luciferase reporter, MG132, 8 h; 100% = twice DMSO control signal | activation, % at 9 µM | 300,000 compounds, 1.7% hits | AID 504408;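 active = mean replicate activation of at least 50% with a set share of replicates each reaching 50%; inconclusive = only one of those two conditions met; inactive = mean below 50% and too few replicates reaching it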;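 also: 0% = median of the neutral control wells and 100% = twice that signal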
Starred values were filed as active, the others as inactive; ? = inconclusive; . = not tested or not shown. Rows were chosen to be rich in hits. Some 3% of all compounds tested hit in one or more screens of this group.

SMILES | T cruzi inh | PfHsp90 yeast 2 | CaV13 FRET inh | Glyco luc inh | PvdQ acylase | HSF-1 act
O=S(=O)(NCC(c1cccnc1)N1CCN(c2ccc(F)cc2)CC1)c1ccccc1 (centres undefined) | 59* | 1 | -7 | -1 | -5 | 0
O=C(N=C1N=C2C=CC=CN2Cc2ccccc21)c1ccc(S(=O)(=O)N2CCCC2)cc1 | -13 | 9 | -2 | 0 | -17 | -4
Cc1ccc(/C(C#N)=C\c2ccc(N3CCOCC3)o2)cc1 | 58* | -30 | -10 | ? | -10 | 76*
O=C1Nc2ccccc2/C1=C/c1cnc(-c2ccccc2)[nH]1 | 16 | -17 | -13 | 1 | 3 | 64*
C[C@H]1CN([C@@H](C)CO)C(=O)CCCn2cc(nn2)CO[C@@H]1CN(C)C(=O)Nc1ccccc1F | . | . | -2 | 1 | . | .
CC(C)CCNc1nc2c(cc1C#N)COC(C)(C)C2 | 5 | 30 | -5 | -1 | -8 | -14
CCc1nc2ccc(C(=O)N3CCN(c4ccc([N+](=O)[O-])cc4)CC3)cc2nc1CC | 18 | -12 | -15 | 1 | -11 | 60*
CCCCC12CN3CC(C)(CN(C1)C3c1ccc([N+](=O)[O-])o1)C2=O (centres undefined) | 17 | -3 | -14 | 3 | 4 | 13
O=S1(=O)N[C@@H](Cc2ccccc2)COc2cccc(NCCO)c21 | . | . | -6 | . | . | .
COc1ccc(/C(N)=N/OC(=O)c2ccc3c(c2)OCO3)cc1OC | 57* | 7 | -7 | -3 | -9 | 5
COc1ccc(CCNc2cc(C)nc3c(-c4ccccc4)c(C)nn23)cc1OC | 24 | 19 | -16 | -2 | -6 | 13
COc1c(Cl)cc(Cl)cc1C(=O)Nc1ccc(C(=O)O)cc1 | -28 | 6 | -4 | 2 | 7 | -3
CCc1ccc(OCC(=O)NC(NC(=S)Nc2ccccc2C)C(Cl)(Cl)Cl)cc1 (centres undefined) | 55* | 4 | -4 | 11 | -8 | 11
CCc1cccc(NC(=O)c2cc(S(=O)(=O)N3CCCCC3)ccc2N2CCOCC2)c1 | . | . | -5 | -5 | . | .
COc1cc(NC(C(=O)Nc2cccc(C(C)=O)c2)c2ccccc2)cc(OC)c1OC (centres undefined) | 3 | 9 | -6 | 27* | 1 | 24
O=C(NCc1ccccc1)c1cc(C2CCCN(C(=O)CCCc3ccccc3)C2)on1 (centres undefined) | . | . | -5 | -4 | . | .
COCCOC(=O)C1=C(C)NC(C)=C(C(=O)OCCOC)C1/C=C/c1ccccc1OC | 16 | 2 | -5 | 2 | -14 | 77*
CCCCCN(C(=O)Cc1c(C)n(CCCCC)c2ccccc12)c1ccc(Oc2cccnc2)c(C)c1 | . | . | -9 | . | . | .
Cc1cc(C)c(OCC(=O)Nc2nc(-c3ccccn3)cs2)c(C)c1 | 70* | -13 | -2 | -1 | -9 | -25
COc1ccc(NC(=O)C(=O)Nc2cccc3cccnc23)cc1OC | 13 | -6 | 6 | 8 | 8 | 27
Cc1cccc(NC(=O)c2cc3ccccc3oc2=O)c1 | -11 | -35 | -1 | -17 | -8 | 30
CCN(CCCNS(=O)(=O)c1ccc2c(c1)CCN2C(C)=O)c1cccc(C)c1 | 7 | 18 | -6 | 0 | -3 | 69*
Nc1ccn(C(C=O)CC(C=O)CO)c(=O)n1 (centres undefined) | . | . | -13 | 1 | . | .
CCOc1ccc2nc(NC(=O)c3cnccn3)sc2c1 | -19 | -21 | . | 6 | -3 | 99*
CN1CCN(C(CNS(=O)(=O)c2ccc(F)cc2)c2cccnc2)CC1 (centres undefined) | 31 | 4 | -5 | -1 | -4 | -6
SMILES | T cruzi inh | PfHsp90 yeast 2 | CaV13 FRET inh | Glyco luc inh | PvdQ acylase | HSF-1 act
O=C(NCCSCc1ccco1)Nc1ccc(Cl)cc1 | 12 | 8 | -5 | 1 | 5 | 42
CCOC(=O)[C@H]1[C@H]2COc3ccc(Br)cc3[C@@H]2N2C(=O)c3cc(OC)c(OC)cc3NC(=O)[C@@]12C | . | 5 | -5 | 31* | 2 | .
CC(C)(C)C1CCc2sc(C(=O)NNC(=O)CCl)cc2C1 (centres undefined) | 67* | -25 | -14 | 2 | -8 | 24
CSCCC(NC(=O)OCc1ccccc1)C(=O)NC(Cc1c[nH]c2ccccc12)C(=O)O (centres undefined) | . | . | -10 | . | . | .
CC#CC[N+](C)(C)CCCCCCCCCCCC | 73* | -7 | -4 | 1 | -11 | 89*
Nc1ccc(Cl)c(S(=O)(=O)Nc2ccc(Cl)cc2)c1 | 64* | 25 | -2 | -1 | -8 | 20
Cc1nc(C(=O)Nc2ccc(Cl)cc2)sc1C1(C)CC(c2cccc([N+](=O)[O-])c2)=NO1 (centres undefined) | 66* | -7 | 13 | -5 | -1 | 0
Cc1cccc(S(=O)(=O)NCCC(=O)OC(C)C(=O)NC(=O)NC2CCCCC2)c1 (centres undefined) | -1 | -21 | 0 | 0 | -7 | 53*
C[C@@H]1CN([C@@H](C)CO)S(=O)(=O)c2ccc(Br)cc2O[C@@H]1CN(C)Cc1ccc2c(c1)OCO2 | . | . | -5 | . | . | .
COc1ccc(-c2nnc(SCC#N)o2)cc1 | 4 | 6 | -5 | 1 | -7 | 18
Cc1cccc(OCC(=O)Nc2ccc(N3CCN(S(C)(=O)=O)CC3)cc2)c1C | -10 | . | -5 | -3 | -11 | 57*
Cc1ccc(CCNC(=O)CNC(=S)N(Cc2ccccc2)Cc2cccnc2)cc1 | 72* | -4 | 4 | 0 | 0 | 3
Fc1ccc(C(CCCn2nnc(-c3cccnc3)n2)c2ccc(F)cc2)cc1 | 62* | 1 | -4 | 7 | 1 | 23
COc1cccc(C(c2c(C)[nH]n(-c3ccccc3)c2=O)c2c(C)[nH]n(-c3ccccc3)c2=O)c1OC | -5 | -17 | -5 | -2 | 10 | 46
CCN1C[C@@H]2[C@@H]3C(=O)N(C)C(=O)[C@@H]3[C@](C)(C(=O)OC)N2C1=NC | . | 0 | -5 | 2 | -7 | .
CNS(=O)(=O)c1ccc(CNC[C@H]2O[C@@H](n3cc(C)c(=O)[nH]c3=O)C[C@@H]2O)cc1 | . | . | -6 | 1 | . | .
Cc1cc(C)n2nc(/C(C#N)=C/c3ccccn3)c(C#N)c2n1 | -42 | -1 | 0 | 8 | 10 | 99*
COc1ccc2cc(C(=O)CS(=O)(=O)c3ccc(Cl)cc3)c(=O)oc2c1 | . | . | -10 | . | . | .
CC1CCCN(C(=S)Nc2ccc(Nc3ccccc3)cc2)C1 (centres undefined) | 2 | -28 | -4 | -1 | 6 | 93*
C/C(N)=C(/C#N)C(=O)CSc1nnc(-c2ccc3c(c2)OCO3)o1 | 0 | -9 | -9 | -18 | -16 | 76*
COc1ccccc1-c1ccc([C@@H]2C[C@H]3[C@H](CON3C)CN2CC2CCCCC2)cc1 | . | . | -5 | . | . | .
CCCCn1nnnc1C(c1cc2ccccc2o1)N(CCC#N)Cc1ccccc1 (centres undefined) | . | . | -9 | . | . | .
Cc1ccc(NC(=S)N(CCCN2CCCC2)Cc2cccn2Cc2ccc(Cl)cc2)cc1C | 39 | -35 | -2 | -3 | -13 | 28
CN1CCN(c2ccc(S(=O)(=O)N3CCCCC3)cc2[N+](=O)[O-])CC1 | 68* | -9 | 9 | -1 | -8 | -4
